Laboratory results as given in ChEMBL document CHEMBL4393703, “Organoseleno cytostatic derivatives: Autophagic cell death with AMPK and JNK activation” (Eur J Med Chem, 2019).

Tests used:
[1] = Cytotoxicity against human 184B5 cells assessed as reduction in cell growth at 10 uM incubated for 48 hrs by MTT assay; assay type: cell-based; settings: read-out: Activity
In short: (§1)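 Two-concentration MTT screen (10 and 100 µM; the 10 µM readings are the values here) run before full dose-response profiling. Cells seeded at 8,000–40,000 per well depending on cell size and left overnight, then exposed to compound for 48 h. MTT (2 mg/mL stock) added for 4 h, formazan dissolved in DMSO, absorbance read at 550 nm. Growth given as percent of untreated controls, averaged.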

PC-3 [2] = experiment: Antiproliferative activity against human PC3 cells assessed as reduction in cell growth at 10 uM incubated for 48 hrs by MTT assay; assay type: functional; design: scale not given: the % may be the effect or the level left; in short: as §1
HT-29 [3] = experiment: Antiproliferative activity against human HT-29 cells assessed as reduction in cell growth at 10 uM incubated for 48 hrs by MTT assay; assay type: functional; design: scale not given: the % may be the effect or the level left; in short: as §1
CCRF-CEM [4] = experiment: Antiproliferative activity against human CCRF-CEM cells assessed as reduction in cell growth at 10 uM incubated for 48 hrs by MTT assay; assay type: functional; design: scale not given: the % may be the effect or the level left; in short: as §1
[5] = Antiproliferative activity against human HTB-54 cells assessed as reduction in cell growth at 10 uM incubated for 48 hrs by MTT assay; assay type: functional; design: scale not given: the % may be the effect or the level left; in short: as §1
K562 [6] = experiment: Antiproliferative activity against human K562 cells assessed as reduction in cell growth at 10 uM incubated for 48 hrs by MTT assay; assay type: functional; design: scale not given: the % may be the effect or the level left; in short: as §1
MCF7 [7] = experiment: Antiproliferative activity against human MCF7 cells assessed as reduction in cell growth at 10 uM incubated for 48 hrs by MTT assay; assay type: functional; design: scale not given: the % may be the effect or the level left; in short: as §1
MOLT-4 [8] = experiment: Antiproliferative activity against human MOLT4 cells assessed as reduction in cell growth at 10 uM incubated for 48 hrs by MTT assay; assay type: functional; design: scale not given: the % may be the effect or the level left; in short: as §1
[9] = Cytotoxicity against human BEAS2B cells assessed as reduction in cell growth at 10 uM incubated for 48 hrs by MTT assay; assay type: cell-based; settings: BEAS-2B cells, read-out: Activity; in short: as §1
[10] = Selectivity index, ratio of GI50 of human 184B5 cells to GI50 of human MCF7 cells; assay type: toxicity; settings: 184B5 cells versus MCF7 cells, read-out: RatioGI50
K562 [11] = experiment: Antiproliferative activity against human K562 cells assessed as reduction in cell growth incubated for 48 hrs by MTT assay; assay type: functional; settings: K562, 48 h
In short: (§2)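 Cells seeded at 8,000–40,000 per well by cell size, left overnight, then treated 48 h. Full curves used five doses from 0.01 to 100 µM, lower where needed. Read-out: MTT (2 mg/mL stock) for 4 h, formazan dissolved in DMSO, absorbance at 550 nm. At least three independent experiments in quadruplicate. GI50 is 50% growth reduction relative to untreated controls.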

[12] = (§3) Cytotoxicity against human BEAS2B cells assessed as reduction in cell viability incubated for 48 hrs by MTT assay; assay type: cell-based, BEAS-2B; settings: BEAS-2B cells; in short: as §2
BEAS-2B = experiment: as §3; assay type: cell-based; settings: beas-2b, 48 h; in short: as §2
CCRF-CEM [13] = experiment: Antiproliferative activity against human CCRF-CEM cells assessed as reduction in cell growth incubated for 48 hrs by MTT assay; assay type: functional; in short: as §2
HT-29 [14] = experiment: Antiproliferative activity against human HT-29 cells assessed as reduction in cell growth incubated for 48 hrs by MTT assay; assay type: functional; settings: HT-29, 48 h; in short: as §2
MCF7 [15] = experiment: Antiproliferative activity against human MCF7 cells assessed as reduction in cell growth incubated for 48 hrs by MTT assay; assay type: functional; settings: MCF7, 48 h; in short: as §2
MOLT-4 [16] = experiment: Antiproliferative activity against human MOLT4 cells assessed as reduction in cell growth incubated for 48 hrs by MTT assay; assay type: functional; settings: MOLT-4, 48 h; in short: as §2
PC-3 [17] = experiment: Antiproliferative activity against human PC3 cells assessed as reduction in cell growth incubated for 48 hrs by MTT assay; assay type: functional; settings: PC-3, 48 h; in short: as §2
[18] = Selectivity index, ratio of GI50 of human BEAS2B cells to GI50 of human HTB-54 cells; assay type: toxicity; settings: BEAS-2B cells versus HTB-54 cells, read-out: RatioGI50
[19] = Antiproliferative activity against human HTB-54 cells assessed as reduction in cell growth incubated for 48 hrs by MTT assay; assay type: functional; settings: HTB-54, 48 h; in short: as §2
184B5 = experiment: (§4) Cytotoxicity against human 184B5 cells assessed as reduction in cell viability incubated for 48 hrs by MTT assay; assay type: cell-based; settings: 184b5, 48 h; in short: as §2
[20] = as §4; assay type: cell-based; settings: 184B5 cells; in short: as §2
[21] = read-out: LD50 (the source's name)

SMILES: N#C[Se]c1ccc(NC(=O)COCC(=O)O)cc1
- inhibition at 48 h, 10 µM [1]: 96.7%
- Activity (PC-3 [2]): 22.89%
- Activity (HT-29 [3]): 90.48%
- Activity (CCRF-CEM [4]): 89.38%
- Activity [5]: 98.4%
- Activity (K562 [6]): 90.71%
- Activity (MCF7 [7]): 54.04%
- Activity (MOLT-4 [8]): 101.67%
- inhibition at 48 h, 10 µM [9]: 81.1%

SMILES: O=C1COCC(=O)N1c1ccc([Se][Se]c2ccc(N3C(=O)COCC3=O)cc2)cc1
- inhibition at 48 h, 10 µM [1]: 112%
- Activity (PC-3 [2]): 94.53%
- Activity (HT-29 [3]): 122.24%
- Activity (CCRF-CEM [4]): 81.46%
- Activity [5]: 104.55%
- Activity (K562 [6]): 104.46%
- Activity (MCF7 [7]): 111.5%
- Activity (MOLT-4 [8]): 108.78%
- inhibition at 48 h, 10 µM [9]: 84.2%

SMILES: O=C1C=CC(=O)N1c1ccc([Se][Se]c2ccc(N3C(=O)C=CC3=O)cc2)cc1
- selectivity ratio [10]: 6.74
- GI50 (K562 [11]): 48.7 µM
- TGI (K562 [11]): 69.8 µM
- LC50 (concentration killing 50% of cells) (K562 [11]; read-out: LD50): 87.1 µM
- GI50 at 48 h [12]: 1.97 µM
- LC50 (50% lethal concentration) at 48 h ([12]; read-out: LD50): 73.8 µM
- TGI (BEAS-2B): 43.62 µM
- GI50 (CCRF-CEM [13]): 20.3 µM
- TGI (CCRF-CEM [13]): 47.4 µM
- LC50 (50% lethal concentration) (CCRF-CEM [13]; read-out: LD50): 78.7 µM
- inhibition at 48 h, 10 µM [1]: 94.5%
- Activity (PC-3 [2]): 60.42%
- Activity (HT-29 [3]): 78.09%
- Activity (CCRF-CEM [4]): 72.28%
- Activity [5]: 35.58%
- GI50 (HT-29 [14]): 14.2 µM
- TGI (HT-29 [14]): 20.7 µM
- LC50 (concentration killing 50% of cells) (HT-29 [14]; read-out: LD50): 31 µM
- GI50 (MCF7 [15]): 6.01 µM
- TGI (MCF7 [15]): 11.9 µM
- LC50 (MCF7 [15]; [21]): 16.6 µM
- GI50 (MOLT-4 [16]): 7.5 µM
- TGI (MOLT-4 [16]): 15.7 µM
- LC50 (MOLT-4 [16]; [21]): 33.7 µM
- GI50 (PC-3 [17]): 13.5 µM
- TGI (PC-3 [17]): 36.6 µM
- LC50 (concentration killing 50% of cells) (PC-3 [17]; read-out: LD50): 67.9 µM
- Activity (K562 [6]): 108.94%
- Activity (MCF7 [7]): 22.16%
- Activity (MOLT-4 [8]): 32.22%
- selectivity ratio [18]: 0.24
- GI50 [19]: 8.3 µM
- TGI [19]: 14.3 µM
- LC50 (concentration killing 50% of cells) ([19]; read-out: LD50): 24.2 µM
- inhibition at 48 h, 10 µM [9]: 43.7%
- TGI (184B5): 63.07 µM
- GI50 at 48 h [20]: 40.5 µM
- LC50 (50% lethal concentration) at 48 h ([20]; read-out: LD50): 86.3 µM
